The record followed here is PubChem BioAssay.

A short description of assay [1]: Her2 expression decrease, cell viability multiplex – SKBR3 breast tumor cells, AlphaScreen, ATP viability, primary screen (AID 461;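 active = Her2 level under about 52% in both replicate screens, with viability over 70% of control, limit read from the data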;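 as to Her2 level: lower value means less Her2 protein in the cells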;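 as to viability: percent of carrier control wells set as 100% viability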). The following applies: SKBR3 Her2 protein level, 18-24 h, measured here: SKBR3 viability, ATP luminescence, at 10 µM. On the technique in general: Alpha assays give light when donor and acceptor beads are brought close together.
Assay [2] concerns the target Receptor tyrosine-protein kinase erbB-2 (Homo sapiens) (UniProt P04626). The assay is described as above. The note with it: 18-24 h, at 10 µM, stronger effect = lower value.
A short description of assay [3]: reduced viability of SK-BR-3 breast cancer cells – cell-based, 24 h, human, pilot screen (AID 572).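 Also: compound exposure lasted between 18 and 24 h rather than exactly 24 h; 100% = carrier-treated control wells.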 The note with it: SK-BR-3 viability, CellTiter-Glo luminescence, at 10 µM, stronger effect = lower value. (ATP-based viability assays read luminescence as a measure of living cells.)
The nature of assay [4]: HUVEC growth inhibition – cell-based, human, primary screen (AID 575;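 active = viability at or below 30% in both replicate assays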;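 also: 100% = median of untreated cell wells with 0.1% DMSO on each plate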). The following applies: HUVEC proliferation, CellTiter-Glo luminescence, 72 h; at 10 µM; stronger effect = lower value. An outline of the steps: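 system = HUVEC primary cells | amount = 1250 cells/well | buffer or medium = supplemented EBM, 2% fetal bovine serum | dosing = single-point 10 µM, DMSO 0.1% final | times = 72 h compound incubation | detection = CTG luminescence | read-out = % viability relative to median vehicle-well signal on each plate | control set = vehicle and MePR control wells | format = collagen-coated 384-well format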

The nature of assay [5]: H69AR cell proliferation blockers – human, duplicate replicates, primary screen (AID 580;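 active = viability at or under a set limit in both replicates, limit being median viability minus 3 SD, cut at about 48% in these data, passing the limit was not always enough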;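 also: 100% = mean luminescence of untreated wells and 0% = no signal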). The following applies: H69AR lung tumor cells viability, ATP luminescence, 72 h; at 10 µM; stronger effect = lower value.
The nature of assay [6]: MRP1 drug-resistance reversers in H69AR cells – cell-based, doxorubicin co-treatment, pilot screen (AID 601;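 active = viability loss from added drug above about 55%, and viability with drug at most 40%, in both replicates, limit read from the data, passing the limit was not always enough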). The note with it: CellTiter-Glo, 72 h, at 10 µM; for differential viability (reversal): stronger effect = higher value.
Assay [7] can be described thus: yeast transport mutant growth inhibition pilot in 384-well plates, post-Golgi transport modulator project (AID 636; in the data active = inhibition above about 31%). The note with it: absorbance 615 nm, about 18 h, stronger effect = higher value.
The nature of assay [8]: growth suppression of yeast trafficking mutant, preliminary HTS, modulators of trafficking downstream of Golgi apparatus project, 1536-format plate, OD 615 nm (AID 637; in the data active = inhibition above about 30%). The following applies: yeast transport mutant growth, absorbance 615 nm, 18 h; stronger effect = higher value.
Where [9] appears, read: H69AR cells + 2 uM doxorubicin, measured here: viability with 2 uM doxorubicin, stronger effect = lower value.
Setting [10] is: H69AR cells, compound alone cytotoxicity.

Calls of active or inactive are those of the source.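 The calls were made as follows, unless noted: active = viability at or below 10% of carrier control in both of two separate runs; inconclusive = viability at or below 10% in only one of the two runs; inactive = the rest.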

Sequence of Receptor tyrosine-protein kinase erbB-2 (Homo sapiens) (P04626 whole entry, looked up): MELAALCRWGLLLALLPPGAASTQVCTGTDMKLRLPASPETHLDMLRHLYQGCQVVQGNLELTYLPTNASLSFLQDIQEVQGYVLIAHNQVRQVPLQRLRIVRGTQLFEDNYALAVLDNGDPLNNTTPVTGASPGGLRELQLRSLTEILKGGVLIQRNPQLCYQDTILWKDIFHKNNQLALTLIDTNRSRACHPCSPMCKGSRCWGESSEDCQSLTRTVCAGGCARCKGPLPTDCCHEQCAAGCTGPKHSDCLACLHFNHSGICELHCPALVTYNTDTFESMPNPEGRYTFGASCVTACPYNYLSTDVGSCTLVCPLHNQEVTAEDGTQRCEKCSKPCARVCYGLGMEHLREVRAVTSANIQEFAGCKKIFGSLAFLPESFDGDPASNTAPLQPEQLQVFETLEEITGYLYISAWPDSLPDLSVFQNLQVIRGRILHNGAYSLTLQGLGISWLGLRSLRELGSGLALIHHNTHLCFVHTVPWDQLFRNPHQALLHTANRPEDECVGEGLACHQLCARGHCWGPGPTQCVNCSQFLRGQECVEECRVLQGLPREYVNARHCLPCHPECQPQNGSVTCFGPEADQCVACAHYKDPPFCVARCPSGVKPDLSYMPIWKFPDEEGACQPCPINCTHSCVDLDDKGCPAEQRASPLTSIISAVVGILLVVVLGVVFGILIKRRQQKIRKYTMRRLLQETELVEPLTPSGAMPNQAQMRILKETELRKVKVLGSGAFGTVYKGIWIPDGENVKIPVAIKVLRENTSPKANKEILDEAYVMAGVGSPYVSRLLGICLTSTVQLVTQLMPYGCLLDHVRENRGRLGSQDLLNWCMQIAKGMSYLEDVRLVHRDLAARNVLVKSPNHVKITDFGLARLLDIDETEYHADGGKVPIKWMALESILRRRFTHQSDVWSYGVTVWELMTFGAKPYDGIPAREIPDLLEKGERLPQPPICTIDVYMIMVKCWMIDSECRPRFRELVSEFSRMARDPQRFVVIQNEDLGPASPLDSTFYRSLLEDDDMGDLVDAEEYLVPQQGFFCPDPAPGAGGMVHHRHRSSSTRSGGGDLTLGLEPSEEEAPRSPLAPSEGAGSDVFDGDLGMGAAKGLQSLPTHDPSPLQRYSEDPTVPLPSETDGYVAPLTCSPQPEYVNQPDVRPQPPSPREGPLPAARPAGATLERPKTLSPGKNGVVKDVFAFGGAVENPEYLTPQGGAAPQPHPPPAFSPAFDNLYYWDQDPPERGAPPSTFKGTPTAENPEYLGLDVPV

By viability is commonly meant a read-out of living cells in per cent, often relative to untreated cells. Usually inhibition stands for the change of the read-out against control, counted positive when it falls. `CN(Cc1nc(-c2ccncc2)no1)S(=O)(=O)c1ccccc1`: the viability is 99.5% in assay [1]; 99.5% (inactive) in assay [3]; 96.3% (inactive) in assay [4]; 95.7% (inactive) in assay [5]; 88.7% in assay [6] (setting [9]); 95.7% in assay [6] (setting [10]). Further, in assay [2], the Her2 level is 79% (inactive). Further, the differential viability (reversal) in assay [6] (H69AR cells + 2 uM doxorubicin) is 7.03% (inactive). The values for the inhibition in assay [7] and in assay [8] were -7.57% (inactive) and 0.79% (inactive), respectively.
As to `O=C(Nc1ncc(Br)s1)C1CCCN1S(=O)(=O)c1cccc2cccnc12` (stereo not given), the viability in assay [1] was 93%; in assay [3], 93% (inactive); in assay [4] it was 87.4% (inactive); in assay [5], 29.8% (active); in assay [6] (setting [9]), 40.6%; in assay [6] (setting [10]), 29.8%. Also, in assay [2], the Her2 level is 81.5% (inactive). The differential viability (reversal) in assay [6] (H69AR cells + 2 uM doxorubicin) is -10.8% (inactive). Besides, the values for the inhibition in assay [7] and in assay [8] were -0.38% (inactive) and -1.5% (inactive), respectively.
With `COC(=O)c1sc2ccccc2c1NC(=O)c1cccs1`, the viability in assay [1] is 97.5%; in assay [3], 97.5% (inactive); in assay [4], 82.1% (inactive); in assay [5], 82.1% (inactive); in assay [6] (setting [9]) it was 99.3%; in assay [6] (setting [10]), 82.1%. Further, in assay [2], the Her2 level is 99.5% (inactive). Besides, in assay [6] (H69AR cells + 2 uM doxorubicin), the differential viability (reversal) is -17.2% (inactive). Further, the results for the inhibition in assay [7] and in assay [8] were -2.08% (inactive) and -5.87% (inactive), respectively.
Take `O=C1c2ccccc2C(=O)N1CNc1ccccc1`: the viability was 96.5% in assay [1]; 96.5% (inactive) in assay [3]; 108% (inactive) in assay [4]; 101% (inactive) in assay [5]; 118% in assay [6] (setting [9]); 101% in assay [6] (setting [10]). Further, the Her2 level in assay [2] is 93.5% (inactive). Further, in assay [6] (H69AR cells + 2 uM doxorubicin), the differential viability (reversal) is -17.7% (inactive). The inhibition in assay [7] was -5.2% (inactive); in assay [8] it was -1.15% (inactive).
With `CCOC(=O)CNC(=O)Nc1nnc(-c2ccc(OCC)cc2)o1`, the viability in assay [1] was 99%; in assay [3] it was 99% (inactive); in assay [4] it was 105% (inactive); in assay [5] it was 98.3% (inactive); in assay [6] (setting [9]), 90.3%; in assay [6] (setting [10]) it was 98.3%. The Her2 level in assay [2] was 92% (inactive). Also, the differential viability (reversal) in assay [6] (H69AR cells + 2 uM doxorubicin) is 8% (inactive). Besides, the inhibition is -1.08% (inactive) in assay [7] and -3.02% (inactive) in assay [8].
With `CCOC(=O)C1CCCN(C(=O)c2cc(=O)c3ccccc3o2)C1` (stereo not given), the viability in assay [1] is 94.5%; in assay [3], 94.5% (inactive); in assay [4], 95.2% (inactive); in assay [5], 97.3% (inactive); in assay [6] (setting [9]), 102%; in assay [6] (setting [10]), 97.3%. Moreover, in assay [2], the Her2 level is 87% (inactive). Besides, the differential viability (reversal) in assay [6] (H69AR cells + 2 uM doxorubicin) is -4.92% (inactive). Besides, the inhibition was -2.89% (inactive) in assay [7] and -0.95% (inactive) in assay [8].
On to `Cc1csc2nc3ccccc3c(=O)n12`, for which the viability was 100% in assay [1]; 100% (inactive) in assay [3]; 103% (inactive) in assay [4]; 94.7% (inactive) in assay [5]; 93.2% in assay [6] (setting [9]); 94.7% in assay [6] (setting [10]). Moreover, in assay [2], the Her2 level was 91% (inactive). In assay [6] (H69AR cells + 2 uM doxorubicin), the differential viability (reversal) was 1.49% (inactive). The values for the inhibition in assay [7] and in assay [8] were -1.84% (inactive) and 1.31% (inactive), respectively.
As for `Cc1cc(NC(=O)Cc2cn3ccsc3n2)n(-c2ccccc2)n1`, the viability in assay [1] was 91%; in assay [3] it was 91% (inactive); in assay [4] it was 91.8% (inactive); in assay [5], 94.9% (inactive); in assay [6] (setting [9]), 89.9%; in assay [6] (setting [10]), 94.9%. In addition, the Her2 level in assay [2] is 103% (inactive). In assay [6] (H69AR cells + 2 uM doxorubicin), the differential viability (reversal) was 5.08% (inactive). Also, the values for the inhibition in assay [7] and in assay [8] were -0.64% (inactive) and 0.33% (inactive), respectively.
Consider `OC(COc1ccc2ccccc2c1)CN1CCOCC1` (stereo not given), for which the viability in assay [1] was 98.5%; in assay [3], 98.5% (inactive); in assay [4], 82.6% (inactive); in assay [5] it was 81.5% (inactive); in assay [6] (setting [9]), 83.8%; in assay [6] (setting [10]), 81.5%. Besides, the Her2 level in assay [2] was 87% (inactive). Besides, the differential viability (reversal) in assay [6] (H69AR cells + 2 uM doxorubicin) is -2.29% (inactive). Moreover, the inhibition in assay [7] was 1.56% (inactive); in assay [8], 0.66% (inactive).
Turning to `CCCCOn1c(C)c(C(=O)OCC)c2c3nonc3ccc21`, the viability was 98.5% in assay [1]; 98.5% (inactive) in assay [3]; 63.5% (inactive) in assay [4]; 83.5% (inactive) in assay [5]; 68.6% in assay [6] (setting [9]); 83.5% in assay [6] (setting [10]). Moreover, the Her2 level in assay [2] was 114% (inactive). Besides, the differential viability (reversal) in assay [6] (H69AR cells + 2 uM doxorubicin) is 15% (inactive). Moreover, the inhibition in assay [7] was 4.4% (inactive); in assay [8] it was 27.6% (inactive).
On to `O=C(O)C1CCCN1C(=O)Nc1ccc(F)cc1` (stereo not given), for which the viability in assay [1] was 87%; in assay [3], 87% (inactive); in assay [4] it was 106% (inactive); in assay [5], 93.6% (inactive); in assay [6] (setting [9]), 83.1%; in assay [6] (setting [10]) it was 93.6%. Besides, the Her2 level in assay [2] is 90.5% (inactive). The differential viability (reversal) in assay [6] (H69AR cells + 2 uM doxorubicin) was 10.5% (inactive). Moreover, the inhibition in assay [7] was -4.73% (inactive); in assay [8], -8.5% (inactive).
On to `COc1ccc2[nH]c(=O)c(CN(C(=O)c3ccncc3)C(C)C)cc2c1`, for which the viability in assay [1] is 96%; in assay [3], 96% (inactive); in assay [4], 113% (inactive); in assay [5], 98.5% (inactive); in assay [6] (setting [9]), 94.2%; in assay [6] (setting [10]), 98.5%. Moreover, in assay [2], the Her2 level was 108% (inactive). Further, the differential viability (reversal) in assay [6] (H69AR cells + 2 uM doxorubicin) was 4.29% (inactive). Further, the figures for the inhibition in assay [7] and in assay [8] were -3.12% (inactive) and 4% (inactive), respectively.
